Bioassay records as filed in PubChem BioAssay.
Shown are actives, neighbours in structure and some others; about 2.7% of the full set was active somewhere.
L929 necroptosis = L929 zVAD cell death inhibition | viability rescue, % at 10 µM | hit rate 0.38% among 220,000 | L929 zVAD necroptosis rescue, ATP luminescence, 24 h; with zVAD 60 µM;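 active = activation, scaled between plate controls, above about 75%, limit read from the data; inactive = activation under that limit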;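 note: 0% = zVAD with DMSO and 100% = DMSO alone without zVAD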
Wee1 stabilizer = inhibitors of human Wee1 degradation; HeLa Luc-Wee1K328M stability, luciferase luminescence; 100% = proteasome inhibitor MG132 effect; reporter increase, % at 5 µM; hit rate 1.2% among 220,000;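 active = activation above the mean of all tested compounds plus 3 SD, set per screening run, cut at about 8.8% in these data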;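 note: cells exposed to compound for 20 h before luminescence read; 0% = DMSO alone and 100% = MG132 at 30 µM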
M18AAP inhibitor = PfM18AAP enzyme inhibition | recombinant PfM18AAP, H-Glu-NHMec fluorogenic cleavage | inhibition, % at 7.35 µM | hit rate 1.2% among 290,000;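 active = inhibition above the campaign mean inhibition over all tested compounds plus 3 SD, cut at about 28% in these data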;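 note: 0% = plate median of test compound wells and 100% = 2 mM ZnCl2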
RBBP9 inhibitor = blocks human serine hydrolase RBBP9; recombinant RBBP9, FP-Rh probe fluorescence polarization; AID 1515; inhibition, % at 7.94 µM; hit rate 0.2% among 220,000;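 active = inhibition above the campaign mean of all tested compounds plus 3 SD, cut at about 14% in these data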;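 note: plate controls were DMSO wells with RBBP9 for no effect and wells lacking RBBP9 protein for full effect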
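Controls: DMSO-treated enzyme wells and wells lacking RBBP9 | Material: RBBP9 protein | Technique: Fluorescence polarization | Replication: Single well per compound, no replicates | Buffer or medium: Tris-NaCl-Pluronic buffer, pH 8.0 | Timing: 30 min compound preincubation, 45 min probe labeling, 25 °C | Read-out basis: Percent inhibition from mP, scaled between DMSO and no-protein wells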
TNF necrop inh = TNF-alpha cell death inhibition in Jurkat FADD-/- cells | Jurkat FADD-/- TNF necroptosis rescue, ATP luminescence, 24 h; 0 = TNF only, 100 = no-TNF cells | hit rate 0.068% among 220,000 | activation (protection from cell death), % at 10 µM;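 active = activation, meaning protection from cell death, of at least 50% relative to plate controls; inactive = activation below 50%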;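 note: necroptosis triggered by 40 ng/mL TNF-alpha added together with compound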
p97 inhibitor = blocks human p97 ATPase activity; P55072; recombinant p97 ATPase, Kinase-Glo ATP luminescence, 3 h; inhibition, % at 8 µM; hit rate 0.42% among 220,000; AID 1481; in the data active = inhibition above about 15%;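 note: 0% = DMSO vehicle and 100% = wells lacking enzyme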
Target sequence (P55072 whole entry, looked up): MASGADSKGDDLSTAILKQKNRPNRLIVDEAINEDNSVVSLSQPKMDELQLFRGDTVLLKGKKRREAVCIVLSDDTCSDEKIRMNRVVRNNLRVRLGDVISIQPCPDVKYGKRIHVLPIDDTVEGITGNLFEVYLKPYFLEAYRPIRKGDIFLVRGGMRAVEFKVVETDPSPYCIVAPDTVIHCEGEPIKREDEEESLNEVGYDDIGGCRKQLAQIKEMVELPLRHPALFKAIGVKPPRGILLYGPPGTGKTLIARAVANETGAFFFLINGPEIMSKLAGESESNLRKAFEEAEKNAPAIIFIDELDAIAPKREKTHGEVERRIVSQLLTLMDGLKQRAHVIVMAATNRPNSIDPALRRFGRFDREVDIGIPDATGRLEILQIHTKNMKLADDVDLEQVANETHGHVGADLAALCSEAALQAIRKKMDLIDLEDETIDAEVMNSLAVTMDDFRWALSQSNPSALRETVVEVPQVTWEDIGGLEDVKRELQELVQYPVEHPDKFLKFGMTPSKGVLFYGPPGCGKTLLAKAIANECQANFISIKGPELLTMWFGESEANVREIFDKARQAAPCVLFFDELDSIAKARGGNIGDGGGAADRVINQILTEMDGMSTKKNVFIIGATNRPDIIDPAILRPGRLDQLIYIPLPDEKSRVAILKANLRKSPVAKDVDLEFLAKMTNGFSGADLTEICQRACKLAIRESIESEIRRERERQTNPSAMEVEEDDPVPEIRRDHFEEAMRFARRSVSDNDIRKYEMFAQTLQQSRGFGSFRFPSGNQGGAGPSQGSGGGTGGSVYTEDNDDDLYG
Active calls of the source: *; . = no result given.

SMILES	L929 necroptosis	Wee1 stabilizer	M18AAP inhibitor	RBBP9 inhibitor	TNF necrop inh	p97 inhibitor
CCN1CCN(C(c2cccs2)C(C)NS(=O)(=O)c2ccccc2)CC1 (centres undefined)	-2	11*	-6	-10	1	-2
CCOC(=O)c1c(C)[nH]c(C(=O)N/N=C/c2cc([N+](=O)[O-])ccc2O)c1C	.	.	-3	.	.	.
Cn1c2ccccc2c2nnc(NN)nc21	1	-1	30*	6	3	3
CSc1cccc(NC(=S)N(CCC(C)C)C(C)c2ccncc2)c1 (centres undefined)	0	5	22	-1	-2	0
COc1ccc2nc(NC(=O)Nc3ccccc3)sc2c1	74	-1	-4	3	9	5
Cc1ccc(S(=O)(=O)c2nc(-c3ccccc3)oc2N2CCC(C(N)=O)CC2)cc1	.	.	-15	.	.	.
CCn1c(=O)n(CC)c2cc(N3CCCC3)c(NC(=O)c3cccc(Cl)c3)cc21	.	.	32*	.	.	.
CC(NC(=O)c1ccccc1)c1nnc(SCc2nc3ccccc3c(=O)[nH]2)n1C (centres undefined)	3	8.8*	7	-4	1	-1
CCc1ccccc1NC(=O)c1ccc2nc(N3CCOCC3)sc2c1	.	.	-1	.	.	.
COc1cccc(N2C(=O)CC(Nc3ccc(N4CCOCC4)cc3)C2=O)c1 (centres undefined)	0	-2	29*	-4	-2	6
COc1ccc(CC(=O)NNC(=O)c2cnccn2)cc1	0	1	29*	-2	1	1
Cc1c(NS(=O)(=O)c2ccc(Br)s2)c(=O)n(-c2ccccc2)n1C	0	1	-3	-6	-2	1
O=C1OCC2=C1C(c1ccc(F)cc1)CC(=O)N2c1ccc(F)cc1 (centres undefined)	-1	-1	3	-7	0	0
Cn1c(=O)c(=O)n(C)c2cc(S(=O)(=O)N3CCCC3C(=O)NCc3ccco3)ccc21 (centres undefined)	0	9.0*	0	0	0	7
CCc1ccc(O)c(N=Cc2ccccc2O)c1	1	1	24	-8	-1	6
COc1ccc(CN2CCN(C(=O)c3cccc4ccccc34)CC2)cc1Br	.	.	5	.	.	.
O=C(NCc1n[nH]c(=S)n1-c1ccc(F)cc1)c1ccc(S(=O)(=O)N2CCOCC2)cc1	1	1	28*	3	1	7
Cc1[nH]nc(Nc2ccc(O)cc2)c1[N+](=O)[O-]	2	-1	31*	0	0	3
O=c1c(C/C=C/c2ccccc2)c(O)ccn1Cc1cccc(Cl)c1	0	11*	4	-6	1	4
O=C(Cn1cnc2cc([N+](=O)[O-])ccc2c1=O)NCc1ccccc1	0	-1	3	2	1	-2
Cc1ccc(S(=O)(=O)CCSc2n[nH]c(=O)n2-c2ccccc2)cc1	4	2	5	2	2	5
O=C(O)c1ccc(/C=N/n2cc(-c3ccccc3)[nH]c2=S)cc1	0	-3	48*	-11	2	9
O=C(COC(=O)c1ccccc1NC(=O)c1ccccc1)c1cccc([N+](=O)[O-])c1	0	6	2	-4	1	0
CC(C)[C@@H](N)C(=O)N/N=C/c1ccc2ncccc2c1	1	18*	5	5	3	4
CCCCCN(C(=O)NC(=O)NCCCC)S(C)(=O)=O	0	4	0	-3	-1	7
SMILES	L929 necroptosis	Wee1 stabilizer	M18AAP inhibitor	RBBP9 inhibitor	TNF necrop inh	p97 inhibitor
CCN1CC(CN(C)Cc2nc(Cc3ccccc3)no2)CC1=O (centres undefined)	1	-3	-1	-5	1	3
O=C(Nc1nccs1)c1ccc2nccnc2c1	34	-1	-2	0	4	11
CCCCC[C@H]1CN(Cc2ccc(OC)cc2)C(=O)[C@@H]1CC(=O)NCc1ccccc1	.	.	-4	.	.	.
Cc1ccc2c(c1)Sc1c(ccc3ccccc13)N2	1	6	28*	-1	-1	6
Cc1ccc(S(=O)(=O)N2CCOC2CNC(=O)C(=O)NCc2ccncc2)cc1 (centres undefined)	-1	-1	-4	-6	0	0
Cc1sc(/N=C/c2ccccc2O)c(C#N)c1C	1	-2	36*	8	0	-1
O=C1CC(=O)c2c1cccc2[N+](=O)[O-]	0	2	34*	14	-9	17*
O=C(NCCO)Nc1ccc2nc(-c3ccco3)c(-c3ccco3)nc2c1	0	5	37*	15*	1	44*
COc1ccccc1NS(=O)(=O)c1c(C)[nH]c(C)c1C(=O)N1CCCC1	.	.	-10	.	.	.
Cc1c(C(=O)N2CCOCC2)sc(NC(=O)CCl)c1C#N	.	.	5	.	.	.
O=C1N=C(N2CCOCC2)S/C1=C/c1cc2c(cc1[N+](=O)[O-])OCO2	46	9.1*	5	-3	-15	1
Cc1ccc2c(c1)N=C(c1ccc(Cl)cc1)CO2	3	-1	29*	-15	-1	-10
C=CCc1cccc(C=Nc2ccc(Br)cc2)c1O	0	3	3	-1	-1	2
O=S(=O)(Nc1ccc(O)c(NS(=O)(=O)c2ccccc2)c1)c1ccccc1	.	.	68*	.	.	.
CCOc1ccc(NS(=O)(=O)c2ccc(-c3ccc(=O)[nH]n3)o2)cc1	.	.	1	.	.	.
Cc1ccc(/C=C2\SC(=S)N(CC(=O)Nc3ncc(Cc4ccccc4Cl)s3)C2=O)cc1	0	-2	3	-7	-3	2
Cc1[nH]c(=O)c(C(=O)/C=C/c2ccccc2F)c2c1CCCC2	92*	-1	0	-5	-21	2
CC(=O)NC1C(OCc2ccccc2)OC(CO)C(OC(C)=O)C1OC(C)=O (centres undefined)	1	-2	-3	3	1	4
COc1cc(OC)cc(C(=O)N[C@H](C(=O)NCc2ccc(F)cc2)C(C)C)c1	.	.	1	.	.	.
Cc1cc(C)cc(C(=O)Nc2ccc(N3CCN(C(=O)c4ccco4)CC3)cc2)c1	.	.	-12	.	.	.
COc1ccc(Br)cc1C1Nc2cccc3cccc(c23)N1	.	.	33*	.	.	.
COc1ccc(-c2nnc(SCC(=O)Nc3ncc(C)s3)n2-c2ccccc2)cc1OC	0	9.9*	-2	-7	-9	-4
COc1ccc(CNC(=O)c2cc3c(=O)n4ccccc4nc3n(Cc3ccco3)c2=N)cc1	0	-1	2	-6	-8	35*
CCCc1ccc(C(=O)NNc2ccccc2F)cc1	0	9.3*	14	-6	1	7
O=C(c1ccco1)N1CCN(S(=O)(=O)c2c(Cl)cccc2Cl)CC1	.	.	-4	.	.	.
